Published values collected from several papers.

| Structure (SMILES) | target or system | assay | test system | conditions | measurement | value |
| --- | --- | --- | --- | --- | --- | --- |
| N#Cc1ccc(NC(=S)NN=Cc2ccc(N(CCCl)CCCl)cc2)cc1 | CCRF-CEM | cell growth or viability | – | 72 h | IC50 | 0.7 µg/mL |
| CO[C@H]1/C=C/O[C@@]2(C)Oc3c(C)c(O)c4c(O)c(c(/C=N/N5CCN(C)CC5)c(O)c4c3C2=O)NC(=O)/C(C)=C\C=C\[C@H](C)[C@H](O)[C@@H](C)[C@@H](O)[C@@H](C)[C@H](OC(C)=O)[C@@H]1C | Mycobacterium marinum | microbial growth | ATCC927 | – | MIC | < 0.2 µg/mL |
| CCOC(=O)c1c(CSc2ccccc2)n(C)c2cc(Br)c(O)c(CN(C)C)c12.Cl.O | Cowpox virus | microbial growth | – | – | MIC50 | > 20 µg/mL |
| COC(=O)c1cc(-c2cccc(NC(=O)Nc3ccc(C(F)(F)F)cc3)c2)on1 | Mycolicibacterium fortuitum | microbial growth, broth dilution | ATCC6841 | 48 h | MIC | > 64 µg/mL |
| Cc1ccc(-c2nc3ccc(C)cn3c2CC(=O)N(C)C)cc1 | Mycobacterium marinum | microbial growth | – | 5 days | MIC | > 50 µM |
| CC(C(=O)N1CCCCC1)c1cccc(C(OC(=O)N2CCCCC2)c2ccccc2)c1 (stereo not shown) | CCRF-CEM | cell growth or viability | – | 72 h | IC50 | 13 µM |
| COC(=O)c1cc(-c2cccc(NC(=O)Nc3ccccc3F)c2)on1 | Mycolicibacterium fortuitum | microbial growth, broth dilution | ATCC6841 | 48 h | MIC | > 64 µg/mL |
| N.N.[Cl][Pt][Cl] | PK-59 | cell growth or viability, MTT | – | 24 h | IC50 | 2.66 µM |
| COC(=O)c1cc(-c2cccc(NC(=O)Nc3ccc(F)cc3)c2)on1 | Mycolicibacterium fortuitum | microbial growth, broth dilution | ATCC6841 | 48 h | MIC | > 64 µg/mL |
| CC(C(=O)n1nnc2ccccc21)c1cccc(C(OC(=O)n2nnc3ccccc32)c2ccccc2)c1 (stereo not shown) | CCRF-CEM | cell growth or viability | – | 72 h | IC50 | 67 µM |
| COC(=O)c1cc(-c2cccc(NC(=O)NCc3ccccc3)c2)on1 | Mycolicibacterium fortuitum | microbial growth, broth dilution | ATCC6841 | 48 h | MIC | > 64 µg/mL |
| Cc1ccnc2c1NC(=O)c1cccnc1N2C1CC1 | Human immunodeficiency virus 1 | viral replication, inhibitor | human PBMC | clinical isolate | IC90 | 227 nM |
| [H]/N=C(/N)N[C@H]1[C@H](O)[C@@H](O)[C@H](O[C@@H]2O[C@@H](C)[C@](O)(C=O)[C@H]2O[C@@H]2O[C@@H](CO)[C@H](O)[C@@H](O)[C@@H]2NC)[C@@H](N/C(N)=N\[H])[C@@H]1O | Mycolicibacterium fortuitum | microbial growth | ATCC6841 | – | MIC | 50 µg/mL |
| Nc1ccn(C[C@@H](CO)OCP(=O)(O)O)c(=O)n1 | Cowpox virus | viral replication | – | – | IC50 | 30 µM |
| Nc1nc2c(ncn2COCCO)c(=O)[nH]1 | Cowpox virus | microbial growth | – | – | MIC50 | 250 µM |
| COC(=O)c1cc(-c2cccc(NC(=O)Nc3ccccc3)c2)on1 | Mycolicibacterium fortuitum | microbial growth, broth dilution | ATCC6841 | 48 h | MIC | > 64 µg/mL |
| COc1ccc(C=NNC(=S)Nc2ccc(C#N)cc2)cc1 | CCRF-CEM | cell growth or viability | – | 72 h | IC50 | > 200 µg/mL |
| O=c1[nH]c(=O)n([C@H]2C[C@H](O)[C@@H](CO)O2)cc1/C=C/Br | Cowpox virus | microbial growth | – | – | MIC50 | 50 µM |
| COC(=O)c1cc(-c2cccc(NC(=O)Nc3cc(Cl)ccc3Cl)c2)on1 | Mycolicibacterium fortuitum | microbial growth, broth dilution | ATCC6841 | 48 h | MIC | > 64 µg/mL |
